KCC2 mod – KCC2 (human) Cl- transport modulation. Q9H2X9. KCC2 cells, thallium flux FluoZin-2 fluorescence. B-score of Tl+ flux slope (higher = more flux/activation; lower = inhibition) at 10 µM. actives 2.2% (n = 190,000). AID 1456;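 active = thallium flux slope and its plate-corrected score both differing from the plate sample mean at a set confidence after two filtering rounds, in either direction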;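 note: slope of fluorescence scaled to starting intensity during 10 to 20 s after thallium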
KCNQ1 block – human KCNQ1 channel inhibition. CHO-K1 KCNQ1, FluxOR thallium flux fluorescence; active compounds read high. B-score at 10 µM. actives 1.3% (n = 310,000). AID 2642;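 active = compounds whose thallium flux B-score, printed positive for inhibition, exceeds three library SD while starting fluorescence stays within three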;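 note: channel opened by potassium depolarization with thallium stimulus after 20 min compound exposure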
Target sequence (P51787 whole entry, looked up): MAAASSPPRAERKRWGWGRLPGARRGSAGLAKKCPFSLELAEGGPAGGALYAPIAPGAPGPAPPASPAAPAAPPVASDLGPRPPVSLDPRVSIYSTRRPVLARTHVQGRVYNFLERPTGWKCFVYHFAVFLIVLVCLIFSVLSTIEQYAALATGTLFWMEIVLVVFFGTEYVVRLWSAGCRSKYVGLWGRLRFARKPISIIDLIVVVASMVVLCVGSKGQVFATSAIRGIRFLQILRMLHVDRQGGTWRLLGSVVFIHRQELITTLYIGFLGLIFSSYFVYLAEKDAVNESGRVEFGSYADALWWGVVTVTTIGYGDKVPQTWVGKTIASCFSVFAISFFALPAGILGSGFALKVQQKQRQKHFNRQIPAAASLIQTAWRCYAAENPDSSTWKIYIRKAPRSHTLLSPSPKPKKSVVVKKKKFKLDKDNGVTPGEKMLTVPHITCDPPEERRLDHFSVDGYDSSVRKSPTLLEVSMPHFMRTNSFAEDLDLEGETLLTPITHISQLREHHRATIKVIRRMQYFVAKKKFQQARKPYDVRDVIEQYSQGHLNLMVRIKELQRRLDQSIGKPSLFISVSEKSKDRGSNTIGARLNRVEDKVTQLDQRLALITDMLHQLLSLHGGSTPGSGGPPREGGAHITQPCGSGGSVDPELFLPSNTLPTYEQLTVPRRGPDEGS
KCNK3 inh – human KCNK3 channel inhibition, primary screen | CHO-KCNK3 thallium flux, FluxOR fluorescence; active compounds read low | AID 602410 | actives 0.84% (n = 340,000) | B-score at 10 µM;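 active = B-score under library mean minus 4 SD, starting fluorescence ratio at most library mean plus 5 SD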;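 note: more negative B-score means stronger inhibition of thallium flux through KCNK3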
KCNQ1 act – potentiates or activates the human KCNQ1 potassium channel. P51787. CHO-K1 KCNQ1, thallium flux FluxOR fluorescence; active compounds read high. B-score at 10 µM. actives 0.35% (n = 310,000);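 active = fluorescence ratio B-score, a plate-corrected score, at least three library SD, with initial intensity B-score within 5 SD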
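Assay system: stable KCNQ1 CHO-K1 line; medium: assay buffer, equal DMSO in all wells; timing: 90 min dye loading and 20 min compound exposure, both at room temperature; technique: kinetic FluxOR thallium fluorescence, 10-s 1-Hz baseline, 110-s post-stimulus read; read-out basis: B score of baseline-normalized fluorescence ratio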
KCNK9 inh – blocks the human KCNK9 two-pore domain potassium channel; Q9NPC2; HEK293 KCNK9, FluxOR thallium flux fluorescence; active compounds read low; B-score at 10 µM; actives 1.2% (n = 310,000); AID 488922;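 active = ratio B-score over 3 SD below the library mean, with starting fluorescence within 5 SD of its mean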;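 note: negative B-score means less thallium flux so channel inhibition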
hERG rescue – hERG (human) protection from proarrhythmic block; AID 1511; actives 0.51% (n = 310,000); activation (rescue from dofetilide block), less the hit threshold, % at 10 µM; Q12809; CHO-hERG, FluxOR thallium flux, dofetilide IC70 present;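 active = activation above the mean of controls blocked by dofetilide plus 5 SD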;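 note: thallium influx through hERG after potassium depolarization seen as dye fluorescence rise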
KCNQ1 inh valid – human KCNQ1 channel inhibition, validation assay. shares compounds with KCNQ1 block. KCNQ1 cell line, FluxOR thallium flux fluorescence. AID 588353. actives 93% (n = 1,600). inhibition, % at 10 µM;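 active = primary screen active, with duplicate mean exceeding buffer control mean plus 3 SD of buffer wells, cut at about 28% in these data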;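 note: 0% = buffer control ratio and 100% = XE991 inhibitor control ratio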
CHO Tl flux – counter-screen for KCNQ1 inhibitors: effect in parental CHO cells | actives 21% (n = 1,600) | parental CHO-K1, FluxOR thallium flux fluorescence ratio; active compounds read low; zero means no signal rise above baseline | AID 588366 | fluorescence ratio (Tl flux) at 10 µM | shares compounds with KCNQ1 block;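 active = mean of duplicate thallium-flux fluorescence ratios in parental host cells more than 5 SD below the buffer control mean, cut at about 0.38 in these data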;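 note: ratio is peak minus minimum fluorescence divided by baseline fluorescence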
KCNQ1 ephys val – blocks human KCNQ1 current in automated patch clamp; calls only at 10 µM; actives 20% (n = 490); shares compounds with KCNQ1 block; AID 624120; KCNQ1-CHO cells;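 active = KCNQ1 current drop exceeding 3 SD of negative control wells, seen in both duplicate runs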;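 note: steady state current during a 2 s step from -80 to +40 mV; negative values mean current inhibition and positive values mean potentiation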
KCNQ2 inh – selectivity of KCNQ1 inhibitors: inhibition of rat KCNQ2 channel. actives 71% (n = 1,600). shares compounds with KCNQ1 block. AID 651746. inhibition, % at 10 µM. KCNQ2 cells, FluxOR thallium flux fluorescence;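 active = mean percent inhibition of the KCNQ2 thallium signal more than 5 SD above the buffer-only control wells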;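 note: KCNQ2 expressed in CHO cells; 0% = buffer control wells and 100% = XE-991 inhibitor control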
KCNQ1 KCNE1 spec – human KCNQ1/KCNE1 inhibition in KCNQ1 specificity screen; shares compounds with KCNQ1 block; KCNQ1/KCNE1 cells, FluxOR thallium flux fluorescence; inhibition, % at 10 µM; actives 77% (n = 1,600); AID 652147;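 active = mean percent inhibition of duplicate wells above the buffer-only control mean plus 3 SD of those controls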;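 note: 0% = buffer only wells and 100% = XE-991 inhibitor control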
Numbers without * were called inactive; i = inactive; x = no result given; + = active, no number. Rows were chosen to be rich in hits. Some 4.1% of all compounds tested hit in one or more screens of this group.

SMILES	KCC2 mod	KCNQ1 block	KCNK3 inh	KCNQ1 act	KCNK9 inh	hERG rescue	KCNQ1 inh valid	CHO Tl flux	KCNQ2 inh	KCNQ1 KCNE1 spec	others
COc1ccc(C(=O)Nc2ccccc2N2CCCC2)cc1	x	i	i	i	i	-5.9	x	x	x	x
COc1ccc(N=C2NC(=O)S/C2=C\c2ccc(N(C)C)cc2)cc1	-0.675	7*	i	i	i	-15.3	60.5*	0.376*	66.3%*	105.5%*
CC(C)CCN(C(=O)c1csnn1)C(C(=O)NC1CCCCC1)c1ccc(F)cc1 (stereo not drawn)	x	i	i	i	i	-5.9	x	x	x	x
COc1ccccc1CN(C)C(=O)CN1CCN(S(=O)(=O)c2ccc3c(c2)OCCCO3)CC1	x	x	i	x	x	x	x	x	x	x
COC1CCN(C(=O)C2CCC(=O)N(CCc3cccc(F)c3)C2)CC1 (stereo not drawn)	x	i	i	i	i	-7.5	x	x	x	x
Cc1ccc(C(=O)Nc2nc(=O)n(C(=O)CC(C)C)s2)cc1	-2.16	6*	i	i	i	2.2	33.5*	0.607	i	i
CC1CCCCC1NC(=S)Nc1ccc(SC(F)F)cc1 (stereo not drawn)	-1.27	7*	i	i	i	-13.6	65.5*	0.537	i	39.5%*
O=C(NC(NC1CCS(=O)(=O)C1)C(Cl)(Cl)Cl)c1ccc(Br)cc1 (stereo not drawn)	x	10*	i	i	i	-14.1	64.5*	0.513	87.7%*	36.5%*
COc1ccccc1NS(=O)(=O)c1cccc(NC(=O)c2cncc(Br)c2)c1	x	x	i	x	x	x	x	x	x	x
CS(=O)(=O)c1ncc(Cl)c(C(=O)Nc2ccc(N3CCOCC3)cc2)n1	-2.44	7*	i	i	i	-27.4	73.0*	0.414	92.3%*	108.0%*
CC(C)c1ccc(/C=C2\SC(=O)N(CC(=O)NC3C=CS(=O)(=O)C3)C2=O)cc1 (stereo not drawn)	x	i	i	i	i	-4.0	x	x	x	x
c1ccc(-c2nc(N3CCCCC3)nc3ccccc23)cc1	1.91	7*	i	i	i	-12.3	118.0*	0.413	112.7%*	174.0%*	KCNQ1 ephys val=i
O=c1c2c3c(sc2nc(NCCO)n1CCc1ccccc1)CCCCC3	-1.52	6*	i	i	i	-13.6	67.0*	0.451	91.7%*	100.5%*
CCc1ccc(-c2cc(C)no2)cc1S(=O)(=O)N1CCCN(Cc2ccc(F)cc2)C1	x	i	i	i	i	-8.3	x	x	x	x
COC(=O)c1ccccc1NC(=O)c1ccc(COc2ccc(C)c(C)c2)o1	-0.00267	i	i	i	i	-9.7	x	x	x	x
CCCN=C1N(C)C[C@@H]2[C@@H]3C(=O)N(C)C(=O)[C@@H]3[C@](Cc3ccccc3)(C(=O)OC)N12	x	x	i	x	x	x	x	x	x	x
CC(=O)c1ccc(NC(=S)NC2CCCC(C)C2C)cc1 (stereo not drawn)	-0.00333	7*	i	i	i	-12.3	47.0*	0.593	i	34.5%*
O=C(Nc1ccccc1C(=O)Nc1nnc(C(F)(F)F)s1)c1ccccc1Cl	0.746	6*	i	i	i	-12.9	66.5*	0.449	65.3%*	i
O=c1[nH]nc(-c2ccccc2)c2ccccc12	0.161	i	i	i	i	-18.3	x	x	x	x
Cc1c(Cl)cccc1NC(=S)NCCC(C)C	x	i	i	i	i	-8.4	x	x	x	x
CC(NC(=O)Nc1nnc(C(F)(F)F)s1)(C(F)(F)F)C(F)(F)F	x	7*	i	i	i	-45.2	0.0	0.529	i	i
CCc1ccc(Cn2ncc3c(C(=O)O)cc(C)nc32)cc1	x	x	i	x	x	x	x	x	x	x
COc1cccc(OCC(O)CN2CCC(CN3C(=O)c4cccc5cccc(c45)C3=O)CC2)c1 (stereo not drawn)	0.189	i	i	i	i	-15.4	x	x	x	x
COc1ccc(-c2nc(NC(=O)c3[nH]c(C)c(C(C)=O)c3C)sc2C)cc1	-0.0251	14*	-9.86*	i	i	-21.8	97.0*	0.277*	109.7%*	180.0%*
Nc1nc(Cl)cc(N2CCC(c3cc(-c4ccc(Cl)cc4Cl)n[nH]3)CC2)n1	0.532	6*	i	i	i	-14.8	135.5*	0.369*	112.7%*	174.5%*
SMILES	KCC2 mod	KCNQ1 block	KCNK3 inh	KCNQ1 act	KCNK9 inh	hERG rescue	KCNQ1 inh valid	CHO Tl flux	KCNQ2 inh	KCNQ1 KCNE1 spec	others
O=C(Nc1ccncc1)C1(c2ccccc2)CCCC1	x	i	i	i	i	1.1	x	x	x	x
c1ccc2c(N3CCCCC3)nc(N3CCCC3)nc2c1	-0.0077	9*	i	i	i	-20.9	36.5*	0.512	i	i
CN1/C(=C/C=C(C#N)C#N)C(C)(C)c2ccccc21	i	25*	i	i	i	-44.2	+	0.122*	i	i
COc1ccccc1CNC(=O)CNC(=O)[C@@H]1Cc2ccccc2CN1	x	i	i	i	i	-5.9	x	x	x	x
CC(C)(C)OC(=O)C[C@@H]1C/C=C\C[C@H](CC(=O)N(CCO)Cc2ccccc2)C(=O)NC[C@H](c2ccccc2)OC1=O	x	x	i	x	x	x	x	x	x	x
S=C(NCc1ccco1)Nc1ccc(Cl)cn1	x	i	i	i	i	-1.5	x	x	x	x
CCS(=O)(=O)N1CCCC(C(=O)NCCCOC(C)C)C1 (stereo not drawn)	x	i	i	i	i	-0.1	x	x	x	x
COc1ccc(-c2csc3ncnc(N4CCN(c5cccc(OC)c5)CC4)c23)cc1	x	10*	i	i	i	-10.4	134.5*	0.408	113.7%*	119.0%*	KCNQ1 ephys val=i
CC(NC(=O)Nc1ccc(Cl)c(Cl)c1)C(c1ccccc1)N1CCOCC1 (stereo not drawn)	-2.52	9*	i	i	i	-13.4	105.0*	0.406	81.3%*	79.0%*	KCNQ1 ephys val=+
CCC1Sc2ccc(S(=O)(=O)Nc3ccc(OC)c(OC)c3)cc2NC1=O (stereo not drawn)	x	7*	i	i	i	-10.0	80.0*	0.479	69.0%*	i

Screening data as filed in PubChem BioAssay.
